Measured values reported in publication PMC10237622 (Structure (London, England : 1993), 2023).

Key:
[1] = system: CSP peptides Pep-II through Pep-IV; assay: BLI free energies of binding, peptides Pep-II through Pep-IV versus Pep-I; parameters: species or system Plasmodium falciparum; conditions: Pep-II though Pep-IV after subtraction of Pep-I
In short: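 Free energy of binding was calculated from each experimental KD. The Pep-I value was subtracted from Pep-II through Pep-IV to isolate added binding energy from multivalent and homotypic interactions.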

[2] = biological target: CSP peptide Pep-IV (3 NPNV; 1 NPNA); assay: Biolayer interferometry; assay type: binding, Plasmodium falciparum
[3] = system: CSP peptide Pep-III (2 NPNV; 0 NPNA); assay: Biolayer interferometry; assay type: binding, Plasmodium falciparum
[4] = system: CSP peptide Pep-II (1 NPNV; 1 NPNA); assay: Biolayer interferometry; assay type: binding, Plasmodium falciparum
In short: (§1)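 Streptavidin biosensors were loaded with biotinylated CSP peptide at 0.1 ug/mL in PBS + 1% BSA. Loading times were shortened per peptide (45, 30, 15, 3 s) to keep density below 0.01 nm. After a 60 s baseline, Fab (2000–2.7 nM), IgG (1000–1.3 nM) or IgM (100–0.1 nM) associated for 240–300 s, then dissociated 1200 s, at 30°C with agitation. Curves were drift-corrected against a loaded sensor in PBS and fitted globally to a 1:1 Langmuir model.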

[5] = system: CSP peptide Pep-I (1 NPNV; 0 NPNA); assay: Biolayer interferometry; assay type: binding, Plasmodium falciparum; conditions: IgG versus Fab
In short: as §1

[6] = system: peptides Pep-I through Pep-IV; assay: Reverse-format BLI, immobilized L9 IgG dipped into peptide; assay type: binding, Plasmodium falciparum; conditions: IgG (5 ug/mL) immobilized on AHC biosensors to 0.1 nm, dipped into varying peptide concentrations, 30°C

Row | Substance | increase in affinity, Fab/IgG/IgM context compared (in words) [1] | decrease in KD (in words) ([2]; L9 IgG, Pep-IV versus Pep-I) | affinity (in words) ([2]; Pep-IV (3 NPNV; 1 NPNA)) | increase in affinity (free energy of binding ΔG minus ΔG of Pep-I) ([3]; L9 IgG, homotypic and preferred NPNV with two L9s (Pep-III), calculated from KD) [kcal/mol] | affinity, fold higher than to Pep-II ([3]; Pep-III versus Pep-II) | increase in affinity (free energy of binding ΔG minus ΔG of Pep-I) ([4]; L9 IgG, homotypic and less preferred NPNA with two L9s (Pep-II), calculated from KD) [kcal/mol] | affinity, fold higher than to Pep-I ([4]; Pep-II versus Pep-I) | on-rate, fold higher than Fab [5] [fold] | affinity, reverse format (in words) [6]
1 | L9 IgG: L9 IgG, produced in house | greatest in the IgG context | over two orders of magnitude | substantially higher affinity | -2.2 | ~ 6 fold | -1.1 | ~ 6 fold | 25 | comparable affinities to peptides Pep-I through Pep-IV
2 | IgM: L9 IgM, produced in house | lowest in the IgM context | – | – | – | – | – | – | – | –
